Active and inactive are the calls of the source.
Assays:
[1] = Antioxidant activity in Sprague-Dawley rat erythrocytes assessed as peroxyl radical-induced hemolysis after 1 hr; assay type: functional, Erythrocyte
[2] = Antioxidant activity assessed as ABTS radical scavenging activity at 2 mM; assay type: functional
How it was run: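 ABTS radical scavenging, read as the fall in colour absorbance after MeOH/phosphate buffer (1:1) is added. % inhibition = (A_control − A_test)/A_control × 100. The negative control uses MeOH/phosphate buffer (1:1) in place of compound, the blank omits ABTS, and ascorbic acid is the positive control.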

[3] = Protection against bleomycin-induced damage in calf thymus type 1 DNA assessed as absorbance at 532 nm after 1 hr; set-up: concentration or dose not given beside the values
How it was run: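 Reaction mixture: calf thymus DNA 0.5 mg/mL, bleomycin sulfate 0.05 mg/mL, MgCl2 5 mM, […], sample at various concentrations; 37 °C for 1 h. Stopped with EDTA (0.1 M), then TBA (1% w/v) plus HCl (25% v/v), heated 80 °C 10 min. After centrifugation, DNA damage read as absorbance increase at 532 nm. L-ascorbic acid as positive control.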

Brain = test: Antioxidant activity in Sprague-Dawley rat brain assessed as inhibition of lipid peroxidation; assay type: functional, tissue-based
Kidney = test: Antioxidant activity in Sprague-Dawley rat kidney assessed as inhibition of lipid peroxidation; assay type: functional, tissue-based
Rattus norvegicus [4] = test: Antiinflammatory activity in Sprague-Dawley rat assessed as protection against carrageenan-induced hind paw edema at 20 mg/kg, po administered 1 hr before carrageenan challenge measured after 1 hr; assay type: functional
How it was run: (§1)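 Adult female albino rats (150–180 g), fasted 18 h, six per group. Aqueous suspension in distilled water given orally at 20 mg/kg 1 h before subplantar injection of 0.1 mL 1% w/v carrageenan into the left hind paw. Vehicle controls got 0.5 mL water; diclofenac sodium 20 mg/kg po was the reference. Paw volume was measured by mercury plethysmometer before injection and hourly for 4 h. Inhibition = (Ec−Et)/Ec, with edema = (Vt−V0)/V0.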

Rattus norvegicus [5] = test: Antiinflammatory activity in Sprague-Dawley rat assessed as protection against carrageenan-induced hind paw edema at 20 mg/kg, po administered 1 hr before carrageenan challenge measured after 2 hrs; assay type: functional; how it was run: as §1
Rattus norvegicus [6] = test: Antiinflammatory activity in Sprague-Dawley rat assessed as protection against carrageenan-induced hind paw edema at 20 mg/kg, po administered 1 hr before carrageenan challenge measured after 3 hrs; assay type: functional; how it was run: as §1
Mus musculus [7] = test: Central analgesic activity in Swiss albino mouse assessed as thermal stimuli reaction time at 20 mg/kg, po after 30 mins by hot plate method; assay type: functional
How it was run: (§2)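 Swiss mice of both sexes (25–30 g), six per group, on a hot plate held at 53 ± 0.5 °C. Latency was timed to hind-paw licking or jumping, with a 60 s cut-off. It was measured before dosing, then at 15, 30, 60 and 90 min after an oral aqueous suspension at 20 mg/kg. Controls were untreated; oral diclofenac sodium 20 mg/kg was the reference.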

Mus musculus [8] = test: Central analgesic activity in Swiss albino mouse assessed as thermal stimuli reaction time at 20 mg/kg, po after 60 mins by hot plate method; assay type: functional; how it was run: as §2
Mus musculus [9] = test: Central analgesic activity in Swiss albino mouse assessed as thermal stimuli reaction time at 20 mg/kg, po after 90 mins by hot plate method; assay type: functional; how it was run: as §2
Mus musculus [10] = test: Peripheral analgesic activity in Swiss albino mouse assessed as protection against acetic acid-induced writhing response at 20 mg/kg, po administered 30 mins before acetic acid challenge measured after 30 mins relative to control; assay type: functional
Mus musculus [11] = test: Peripheral analgesic activity in Swiss albino mouse assessed as protection against acetic acid-induced writhing response at 20 mg/kg, po administered 30 mins before acetic acid challenge measured after 1 hr relative to control; assay type: functional
Mus musculus [12] = test: Peripheral analgesic activity in Swiss albino mouse assessed as protection against acetic acid-induced writhing response at 20 mg/kg, po administered 30 mins before acetic acid challenge measured after 2 hrs relative to control; assay type: functional
Mus musculus [13] = test: Peripheral analgesic activity in Swiss albino mouse assessed as protection against acetic acid-induced writhing response at 20 mg/kg, po administered 30 mins before acetic acid challenge measured after 3 hrs relative to control; assay type: functional

Structure (SMILES): CCn1c(SC)nc2nc3c(c(-c4ccc(Cl)cc4)c2c1=O)CCC/C3=C/c1ccc(Cl)cc1
- Activity [1]: 3.93%
- inhibition [2]: 37%
- Activity [3]: 0.021
- Activity (Brain): Active
- Activity (Kidney): Active

Structure (SMILES): Cc1c(C(=O)/C=C/c2ccccc2)sc2nc3nc4c(c(-c5ccc(Cl)cc5)c3c(=O)n12)CCC/C4=C/c1ccc(Cl)cc1
- Activity [1]: 4.54%
- inhibition [2]: 38.9%
- Activity [3]: 0.035
- Activity (Brain): Active
- Activity (Kidney): Active

Structure (SMILES): O=c1[nH]c(=S)[nH]c2c1C(c1ccccc1)C1=C(N2)/C(=C/c2ccccc2)CCC1 (centres undefined)
- Activity [1]: 35.75%
- inhibition [2]: 81.5%
- Activity [3]: 0.025
- Activity (Rattus norvegicus [4]): 49%
- Activity (Rattus norvegicus [5]): 53.2%
- Activity (Rattus norvegicus [6]): 41%
- Activity (Mus musculus [7]): 9.42 min
- Activity (Mus musculus [8]): 10.41 min
- Activity (Mus musculus [9]): 11.67 min
- Activity (Mus musculus [10]): 61.2%
- Activity (Mus musculus [11]): 65.1%
- Activity (Mus musculus [12]): 69.2%
- Activity (Mus musculus [13]): 50.1%
- Activity (Brain): Active
- Activity (Kidney): Active

Structure (SMILES): C/C(=N/NC(N)=S)c1sc2nc3nc4c(c(-c5ccc(Cl)cc5)c3c(=O)n2c1C)CCC/C4=C/c1ccc(Cl)cc1
- Activity [1]: 6.21%
- inhibition [2]: 63%
- Activity [3]: 0.065
- Activity (Brain): Active
- Activity (Kidney): Active

Structure (SMILES): O=C1O[C@H]([C@@H](O)CO)C(O)=C1O
- Activity [3]: 0.02

Structure (SMILES): CSc1nc2nc3c(c(-c4ccc(Cl)cc4)c2c(=O)[nH]1)CCC/C3=C/c1ccc(Cl)cc1
- Activity [1]: 4.24%
- inhibition [2]: 33.3%
- Activity (Rattus norvegicus [4]): 50.1%
- Activity (Rattus norvegicus [5]): 56.2%
- Activity (Rattus norvegicus [6]): 32.4%
- Activity (Mus musculus [7]): 8.42 min
- Activity (Mus musculus [8]): 10.41 min
- Activity (Mus musculus [9]): 10.67 min
- Activity (Mus musculus [10]): 50.4%
- Activity (Mus musculus [11]): 52%
- Activity (Mus musculus [12]): 55.5%
- Activity (Mus musculus [13]): 37.6%
- Activity (Brain): Active
- Activity (Kidney): Active

Structure (SMILES): COc1ccc(/C=C2\CCCC3=C2Nc2[nH]c(=S)[nH]c(=O)c2C3c2ccc(OC)cc2)cc1 (centres undefined)
- Activity [1]: 8.18%
- inhibition [2]: 66.7%
- Activity (Rattus norvegicus [4]): 59.5%
- Activity (Rattus norvegicus [5]): 62.4%
- Activity (Rattus norvegicus [6]): 46.5%
- Activity (Mus musculus [7]): 9.84 min
- Activity (Mus musculus [8]): 11.62 min
- Activity (Mus musculus [9]): 11.88 min
- Activity (Mus musculus [10]): 69%
- Activity (Mus musculus [11]): 74%
- Activity (Mus musculus [12]): 75.4%
- Activity (Mus musculus [13]): 58.2%
- Activity (Brain): Active
- Activity (Kidney): Active
